Our source for the cytotoxicity values is ChEMBL document CHEMBL4513216, “Probing the Open Global Health Chemical Diversity Library for Multistage-Active Starting Points for Next-Generation Antimalarials” (ACS Infect Dis, 2020).

Molecules are shown by their SMILES.

The nature of the data set: Toxicity liver stage against HepG2, at 10uM. Further details: test concentration 10 uM, cell line HepG2-A16-CD81EGFP. The format is cell-based. The note with it: human, HepG2-A16-CD81EGFP cells; read-out: INHIBITION
In short, it runs like this:
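Uninfected HepG2-A16-CD81EGFP cells, 3 × 10^3 per well, 1536-well, plated on prespotted compound at 10 μM final, parasite-free screening media added to match infected plates; puromycin 10 μM positive, DMSO 0.5% negative; run in parallel with 48 h PbLuc assay at 37 °C, 5% CO2; viability by CellTiter-Glo luminescence, normalized to controls.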
As for `COc1ccc(CN2CCOC[C@H](OCCC(C)C)C2)cc1`, the cytotoxicity at 10 µM was -4.04%. With `CC(C)(C)CN[C@@H]1CO[C@H](CNC(=O)c2cccs2)[C@H]1O` the figure was -4.23%; with `COCCCNC(=O)N1CCN(C(=O)c2nsc3ccccc23)CC1`, 12%.

For the compound `O=S(=O)(c1cccnc1)N1CCN(CC(O)c2cccs2)CC1` (configuration not stated), the cytotoxicity at 10 µM was -4.21%.

As for `O=C(C1CCC2(CCN(c3ncccn3)CC2)CO1)N1CCCC1` (configuration not stated), the cytotoxicity at 10 µM was determined as 5.59%.

With `COC[C@@H]1CC[C@H]2[C@H](CCN2S(=O)(=O)Cc2ccccc2)O1`, the cytotoxicity at 10 µM was found to be 7.43%. Turning to `N#Cc1ccc(OC[C@]23COC[C@H]2CN(c2ncccn2)C3)nc1`, the cytotoxicity at 10 µM is -1.84%. With `CC(C)NC(=O)N1CCC2(COCc3cnc(-c4ccccc4)nc32)C1` (configuration not stated) the figure was -0.311%; with `O=C(c1cnc2ccc(F)cc2c1NCc1ccco1)N1CCCCC1`, 9.34%. Consider `COc1ccc(-n2nc(C(C)=O)c(C(C)=O)c2C)cc1Cl`, for which the cytotoxicity at 10 µM was -0.145%. In the case of `Cc1cs/c(=N\C(=O)Cn2nc(N3CCOCC3)ccc2=O)[nH]1`, the cytotoxicity at 10 µM was -5.07%. As for `CNC(=O)Cc1n[nH]c(-c2cncc(Br)c2)n1`, the figure is -4.97%; as for `O=C(Cn1cc(I)cn1)N1CCCCCC1`, 8.9%; as for `Cc1ccc(-c2cc(N)c(=O)n(C(C)C(N)=O)n2)o1` (configuration not stated), -1.89%.

As to `Cn1cc(CN2CCC(c3cc(COc4ccc(Cl)cc4)[nH]n3)C2)cn1` (configuration not stated), the cytotoxicity at 10 µM came to 0.0085%.

As for `CCN(CC)CCCNCc1cc2cc(C)ccc2[nH]c1=O`, the cytotoxicity at 10 µM was -1.55%. As for `Cc1noc(C)c1CCC(=O)NCC1(O)CCN(c2ccccn2)C1` (configuration not stated), the figure is 2.12%; as for `CC(=O)N1CCOC(c2cncc(CCC(=O)N(C)C)n2)C1` (configuration not stated), -0.197%; as for `CNC(=O)c1cnn2c(C3CCCN3C)ccnc12` (configuration not stated), 3.74%. For the compound `Cc1nc(C(=O)NCc2ccccn2)cc(C2CCCN2)n1` (configuration not stated), the cytotoxicity at 10 µM was found to be 6.83%. With `Cc1nc2ccc(C(=O)N3CCC(COc4ccccn4)CC3)cc2[nH]1` the figure was -8.09%; with `Cc1cc(O)nc(C2CN(CCC(F)(F)F)CCO2)n1` (configuration not stated), -27.4%; with `CCNC(=O)C1(CC2CC(c3ccccc3OC)=NO2)CCOCC1` (configuration not stated), -26.8%. Consider `Cc1ccc2c(c1)C(=O)NCC1(CCN(Cc3ccccc3)CC1)O2`, for which the cytotoxicity at 10 µM was -26.9%.

`O=S(=O)(Nc1ccc(N2CCOCC2)cc1)c1cccc(F)c1`: the cytotoxicity at 10 µM worked out at 12%. With `Cn1cc(C(=O)N2CCN(c3ccc(F)cc3)CC2)ccc1=O` the figure was 1.37%. With `CN(c1cccnc1N1CCCC1)S(=O)(=O)c1cccnc1` the figure was 0.981%.

Turning to `Cc1cnn(-c2ccc(S(=O)(=O)N(C)CC(C)(CO)CO)cc2F)c1`, the cytotoxicity at 10 µM stood at 12.5%.

`O=C(NCC(F)(F)F)c1ccncc1`: the cytotoxicity at 10 µM was -19%. As for `CC(C#N)CN(C)C(=O)CCNC(=O)OCC(F)(F)F` (configuration not stated), the figure is 3.89%; as for `CCOCC(=O)N1CCC(C(O)c2ccc(F)cc2)CC1` (configuration not stated), -3.83%; as for `Cc1[nH]nc2ncc(C(=O)N3CCN(CC(C)(C)O)CC3)cc12`, -0.0414%. Consider `O=C(CN1CCCS1(=O)=O)Nc1ccc(OC2CCCC2)c(Cl)c1`, for which the cytotoxicity at 10 µM was -8.87%. As for `CCc1ccc(C(=O)N2CCCN(Cc3csc(CC)n3)CC2)o1`, the figure is -1.86%; as for `CC(NC(=O)NCCCn1ccnc1)c1nncn1C` (configuration not stated), 0.277%. With `Cc1ccc(N(CC(=O)N2CCCCC2)C(=O)C2CCCO2)cc1` (configuration not stated) the figure was 13.9%; with `Cc1cc(Br)ccc1NCC(=O)Nc1cc(C(C)(C)C)no1`, 5.09%; with `O=C(Nc1cnc(C2CC2)nc1)N1CCC(CN2CCCC2)C1` (configuration not stated), 18.8%. As to `CSc1cc2c(cc1NC(=O)NCc1ccco1)OCCO2`, the cytotoxicity at 10 µM was -5.08%.

For `Cc1cc2n(n1)CC(CNC1CCN(C(=O)c3ccco3)CC1)CN2` (configuration not stated), the cytotoxicity at 10 µM stood at 4%.

`Cc1ccc(-n2nnc(CC(=O)N3CCN(C(C)C)CC3)c2C)cc1`: the cytotoxicity at 10 µM was -3.36%. With `CCc1nccn1C1CCCN(C(=O)c2cnc[nH]2)C1` (configuration not stated) the figure was 2.52%; with `O=C1CC(Cc2ccc(NC(=O)c3cccc(F)c3)cc2)C(=O)N1` (configuration not stated), -1.39%; with `CC(CO)N1CCN(C(=O)OC(C)(C)C)CC1` (configuration not stated), -7.85%. As for `CC(C)=CCS(=O)(=O)Cc1noc(CC(C)C)n1`, the figure is -4.59%; as for `Cn1cc(NC(=O)Cc2cccs2)c(=O)n(C)c1=O`, 0.393%; as for `Cn1cc(S(=O)(=O)NC(=O)C2(c3cccc(Cl)c3)CC2)cn1`, -10%. As for `CC(C)c1nc2n(n1)CC(NCC(=O)N(C)Cc1cccs1)CC2` (configuration not stated), the figure is -10.2%.

For `c1cncc(CN2CCC(NCCc3ccc4c(c3)CCO4)CC2)c1`, the cytotoxicity at 10 µM came to 5.41%.

For `CCc1cnccc1C(=O)NC1CCN(C(=O)OC)CC1`, the cytotoxicity at 10 µM is 9.09%. With `CC(C)NC(=O)N(C)C1CCN(c2ccccc2Cl)C1=O` (configuration not stated) the figure was -4.56%. With `Cc1noc(C)c1CN(C)C(=O)CCn1c(=O)n(C)c2ccccc21` the figure was -6.67%; with `N#Cc1cc(S(N)(=O)=O)ccc1NC1CCc2ccc(F)cc21` (configuration not stated), 8.08%; with `Cc1cc(C#N)ccc1S(=O)(=O)N1CCN(C)Cc2ccccc21`, 5.34%. Turning to `CC(=O)NCCNC(=O)c1cnc(-c2ccccc2)nc1`, the cytotoxicity at 10 µM was 6.56%.

With `CN(C)CCn1c2c(ccc1=O)CCN(Cc1ccncc1)CC2`, the cytotoxicity at 10 µM was found to be 3.97%.

With `COCCCNC(=O)c1ccn(-c2ccc3ccccn23)n1`, the cytotoxicity at 10 µM is -0.987%. As for `COc1ccccc1OC1CN(C(=O)Cc2c(C)nc3ccccn23)C1`, the figure is -2.27%; as for `CN(C)C(C(=O)N1CCC(CCO)CC1)c1ccccc1F` (configuration not stated), 5.88%; as for `O=C(C1CC(=O)N(C2CC2)C1)N1CCC(Oc2ccccc2Cl)CC1` (configuration not stated), -7.54%. Consider `COCc1cc(CNC(=O)c2c(O)cccc2O)n[nH]1`, for which the cytotoxicity at 10 µM is -6.93%.

In the case of `C[C@@H]1CN(Cc2cn(C)nc2-c2ccccc2F)C[C@H](C)O1`, the cytotoxicity at 10 µM was -1.43%. Consider `Cc1cccc(C2CCCN(C(=O)C3CCN(CC(N)=O)CC3)C2)c1` (configuration not stated), for which the cytotoxicity at 10 µM is -7.18%. As for `COC(=O)[C@H]1C[C@@H](O)CCN1S(=O)(=O)c1c(C)cc(OC)c(C)c1C`, the figure is -16.2%. Consider `Cc1nccn1CCC1CCCCN1Cc1cccc(CCN)c1` (configuration not stated), for which the cytotoxicity at 10 µM was 0.106%. With `O=C(c1ccccc1)N1CCCC(Nc2ccc(F)cc2)C1` (configuration not stated), the cytotoxicity at 10 µM was -3.09%. Turning to `CC(NC(=O)Nc1ccccc1CN1CCOCC1)c1nnc(N)s1` (configuration not stated), the cytotoxicity at 10 µM was 4.84%. With `O=C(NCC(F)(F)F)C(c1cccnc1)N1CCOCC1` (configuration not stated) the figure was 1.51%; with `CN(C)c1nc(-c2ccncc2)nc2c1CCN(C(=O)[C@H](N)CO)C2`, 8.01%. With `Cc1cc(N2CCN(C(=O)CCc3scnc3C)CC2)nc(N)n1` the figure was -49.2%. With `Cc1ccc(-c2nc3c([nH]2)CCNC3C(=O)O)c2cccnc12` (configuration not stated) the figure was 5%. As to `Cc1cc(NCCNS(C)(=O)=O)nc2cc3c(cc12)CCC3`, the cytotoxicity at 10 µM came out at 2.9%. As for `Cc1oc(-c2cc(F)cc(F)c2)nc1CN1C[C@@H](C)NC[C@@H]1C`, the figure is -1.66%; as for `CCNC(=O)[C@@H]1C[C@H](N)CN1C(=O)CCc1ccccc1Cl`, 4.79%; as for `Cc1ccc2[nH]c(=O)cc(C(=O)NCCCn3nccc3C3CC3)c2c1`, -4.35%.

Turning to `COCCN(Cc1nccs1)C(=O)c1c(C)cc(C)[nH]c1=O`, the cytotoxicity at 10 µM amounted to 0.0773%. Turning to `CCc1cnc(CN(C(C)=O)C2CCN(Cc3nccn3C)C2)o1` (configuration not stated), the cytotoxicity at 10 µM was -8.13%. With `CCc1nc(CN2CCOC(Cn3cncn3)C2)no1` (configuration not stated) the figure was -5.71%; with `CCN(CC)C(=O)Cn1ccc2cc(NC(=O)COC)ccc21`, -7.89%; with `CCc1noc(CN2CCN(C(=O)N(CC)CC)CC2)n1`, -1.67%.

Take `CCOc1ccnc(N2CCCN(C(=O)c3cc[nH]c3C)CC2)n1`: the cytotoxicity at 10 µM amounted to 0.893%. Regarding `CCc1n[nH]c(C2CN(C(=O)c3cc4c(s3)CCC4)CCO2)n1` (configuration not stated), the cytotoxicity at 10 µM was -4.98%.

Turning to `COCCN1CCN(CCCS(=O)(=O)c2ccccc2)CC1C` (configuration not stated), the cytotoxicity at 10 µM is -9.31%. As for `Cc1ccc(NC(=O)C2CSCN2C(=O)c2cc[nH]n2)c(C)c1` (configuration not stated), the figure is -6.1%; as for `CC(Cn1cccn1)NC(=O)NCCc1ccc(Cl)s1` (configuration not stated), -3.56%. As to `Cn1ncc(C(=O)N2CCCC(n3cccn3)C2)c1C1CC1` (configuration not stated), the cytotoxicity at 10 µM turned out to be 4.98%. As for `Cc1cnn(CC2CCCCN2C(=O)Cc2csc(C)n2)c1` (configuration not stated), the figure is 2.26%. With `O=C1NCCCCC1NCc1csc(-c2ccc(F)cc2)n1` (configuration not stated), the cytotoxicity at 10 µM is -13.5%. With `c1ccc(N2CCC3(COCCN(Cc4cccs4)C3)C2)nc1` (configuration not stated) the figure was 1.85%; with `O=C(c1ccncc1)N1CCCC2(COCCN(c3ccccc3)C2)C1` (configuration not stated), 2.31%. With `COCCC(=O)N1CCN(CC2CC2)c2nc(C)ccc2C1` the figure was 9.88%; with `CN1CCOCC12CCN(c1nncs1)CC2`, 8.16%.

For the compound `Cc1noc([C@]23COC[C@H]2CN(C(C)C)C3)n1`, the cytotoxicity at 10 µM amounted to 1.44%. As for `CCN1CCC2(CCC(=O)N2Cc2cccc(C)n2)CC1`, the figure is 5.08%; as for `CC(C)CN1CCC2(CCN(CC3CC3)CC2)C1=O`, 7.37%. For the compound `c1cncc(C[C@H]2[C@H](N3CCOCC3)CCN2Cc2cccs2)c1`, the cytotoxicity at 10 µM amounted to 8.34%. As for `CN(C)S(=O)(=O)N1C[C@H]2CC[C@@H](C1)N(Cc1cccc(C#N)c1)C2`, the figure is 3.62%.
